Key:
[1] = target: Vascular endothelial growth factor receptor 2 (Homo sapiens, UniProt P35968); test: Inhibition of recombinant VEGFR2 kinase domain (unknown origin)
Procedure, shortened: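 In vitro kinase assay using purified recombinant VEGFR-2 kinase domain; IC50 determined.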

[2] = target: T1, Hepatocyte growth factor receptor (Homo sapiens, UniProt P08581); test: Inhibition of recombinant MET kinase domain (unknown origin)
[3] = target: T1, Hepatocyte growth factor receptor; test: Inhibition of MET in human MKN-45 cells assessed as reduction in HGF-mediated autophosphorylation; type: cell-based
Homo sapiens = species: Homo sapiens; test: Selectivity ratio of IC50 for recombinant VEGFR2 (unknown origin) to IC50 for recombinant MET (unknown origin)
Procedure, shortened: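 In vitro enzyme assays used purified recombinant MET and VEGFR-2 kinase domains, each tested separately. IC50 values are in nM. The ratio divides the VEGFR-2 enzyme IC50 by the MET enzyme IC50.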

[4] = Half life in human liver microsomes; type: ADME, Microsome

Sequence of Vascular endothelial growth factor receptor 2 (P35968 whole entry, the tested form may be a part): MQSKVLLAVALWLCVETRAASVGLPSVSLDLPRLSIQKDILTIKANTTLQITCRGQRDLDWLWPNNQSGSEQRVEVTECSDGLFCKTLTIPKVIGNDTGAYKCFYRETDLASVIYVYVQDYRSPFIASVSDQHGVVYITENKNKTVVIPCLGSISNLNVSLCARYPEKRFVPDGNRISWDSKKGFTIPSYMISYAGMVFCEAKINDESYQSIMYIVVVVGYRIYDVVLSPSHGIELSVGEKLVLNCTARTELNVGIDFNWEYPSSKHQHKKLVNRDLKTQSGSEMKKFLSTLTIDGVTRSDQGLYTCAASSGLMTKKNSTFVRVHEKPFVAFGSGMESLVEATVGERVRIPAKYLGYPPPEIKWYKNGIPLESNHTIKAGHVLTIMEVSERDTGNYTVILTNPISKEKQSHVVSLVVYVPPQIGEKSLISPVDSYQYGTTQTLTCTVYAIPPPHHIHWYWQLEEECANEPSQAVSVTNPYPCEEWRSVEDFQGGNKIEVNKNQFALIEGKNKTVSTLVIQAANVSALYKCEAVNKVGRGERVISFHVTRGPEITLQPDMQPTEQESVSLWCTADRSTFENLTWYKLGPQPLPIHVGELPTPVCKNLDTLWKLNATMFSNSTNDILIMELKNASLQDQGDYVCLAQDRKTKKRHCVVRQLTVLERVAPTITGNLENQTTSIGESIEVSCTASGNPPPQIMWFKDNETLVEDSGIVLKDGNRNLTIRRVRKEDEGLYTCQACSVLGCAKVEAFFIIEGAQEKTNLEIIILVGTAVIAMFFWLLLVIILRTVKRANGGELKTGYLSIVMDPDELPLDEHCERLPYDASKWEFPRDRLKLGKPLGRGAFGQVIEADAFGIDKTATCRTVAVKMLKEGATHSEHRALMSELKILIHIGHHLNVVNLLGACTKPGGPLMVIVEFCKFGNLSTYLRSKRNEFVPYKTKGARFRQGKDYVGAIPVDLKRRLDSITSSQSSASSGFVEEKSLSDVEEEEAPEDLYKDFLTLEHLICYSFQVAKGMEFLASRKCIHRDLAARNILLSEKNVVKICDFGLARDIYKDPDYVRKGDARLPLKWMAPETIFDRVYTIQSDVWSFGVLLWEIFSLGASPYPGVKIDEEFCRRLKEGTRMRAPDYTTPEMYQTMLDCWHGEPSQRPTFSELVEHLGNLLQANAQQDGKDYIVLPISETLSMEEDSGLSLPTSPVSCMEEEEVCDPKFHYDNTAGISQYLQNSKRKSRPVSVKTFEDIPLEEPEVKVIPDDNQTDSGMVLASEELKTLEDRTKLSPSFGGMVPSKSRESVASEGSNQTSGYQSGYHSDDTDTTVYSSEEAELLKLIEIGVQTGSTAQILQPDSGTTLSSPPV
T1 sequence (P08581 whole entry, the tested form may be a part): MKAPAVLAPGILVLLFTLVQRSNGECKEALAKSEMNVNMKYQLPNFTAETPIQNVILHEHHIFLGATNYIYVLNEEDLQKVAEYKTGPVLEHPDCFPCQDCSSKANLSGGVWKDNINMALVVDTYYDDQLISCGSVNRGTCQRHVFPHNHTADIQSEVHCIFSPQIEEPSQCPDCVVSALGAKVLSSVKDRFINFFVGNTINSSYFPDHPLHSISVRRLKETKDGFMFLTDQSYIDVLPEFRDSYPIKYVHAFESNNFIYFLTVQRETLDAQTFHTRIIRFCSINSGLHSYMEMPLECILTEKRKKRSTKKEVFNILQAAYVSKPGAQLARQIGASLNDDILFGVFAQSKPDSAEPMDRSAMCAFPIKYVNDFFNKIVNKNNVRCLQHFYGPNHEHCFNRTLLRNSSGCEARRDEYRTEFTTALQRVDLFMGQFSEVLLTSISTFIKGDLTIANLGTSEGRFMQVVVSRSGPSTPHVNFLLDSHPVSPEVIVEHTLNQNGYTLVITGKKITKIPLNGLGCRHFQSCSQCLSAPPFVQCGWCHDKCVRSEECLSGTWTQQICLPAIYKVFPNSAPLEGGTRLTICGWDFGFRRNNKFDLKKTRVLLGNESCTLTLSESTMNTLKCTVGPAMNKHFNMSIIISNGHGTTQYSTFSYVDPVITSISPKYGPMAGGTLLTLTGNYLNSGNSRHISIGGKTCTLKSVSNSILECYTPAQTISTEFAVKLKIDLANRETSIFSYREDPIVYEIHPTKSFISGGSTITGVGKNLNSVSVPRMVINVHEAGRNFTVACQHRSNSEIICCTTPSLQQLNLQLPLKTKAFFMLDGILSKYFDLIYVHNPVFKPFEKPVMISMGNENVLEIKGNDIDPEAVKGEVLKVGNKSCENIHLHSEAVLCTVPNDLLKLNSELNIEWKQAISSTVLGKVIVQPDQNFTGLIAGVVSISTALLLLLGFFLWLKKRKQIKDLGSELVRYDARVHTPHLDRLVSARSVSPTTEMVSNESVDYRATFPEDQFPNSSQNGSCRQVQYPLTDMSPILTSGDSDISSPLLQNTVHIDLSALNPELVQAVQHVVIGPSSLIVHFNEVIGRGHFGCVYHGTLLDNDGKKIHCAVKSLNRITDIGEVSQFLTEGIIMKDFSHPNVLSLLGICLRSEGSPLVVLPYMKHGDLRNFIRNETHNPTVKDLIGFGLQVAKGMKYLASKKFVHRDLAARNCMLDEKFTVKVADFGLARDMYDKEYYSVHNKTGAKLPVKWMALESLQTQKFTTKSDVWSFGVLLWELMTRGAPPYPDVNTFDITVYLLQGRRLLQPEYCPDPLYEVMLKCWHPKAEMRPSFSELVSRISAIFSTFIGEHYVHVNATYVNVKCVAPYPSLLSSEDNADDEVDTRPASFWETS

Row | Compound | IC50 [1] | IC50 [2] | IC50 [3] | Ratio IC50 (Homo sapiens) | half-life [4]
1 | COCCOc1cc2c(Oc3ccc(Nc4nccc5[nH]cc(-c6ccc(F)cc6)c(=O)c45)cc3F)ncnc2cc1OC | 97.3 nM | 36 nM | – | – | –
2 | COc1cc2c(Oc3ccc(Nc4nccc5[nH]cc(-c6ccc(F)cc6)c(=O)c45)cc3F)ncnc2cc1OCCCN1CCCC1 | 128 nM | 8.3 nM | 130 nM | – | –
3 | COc1cc2ncnc(Oc3ccc(Nc4nccc5[nH]cc(-c6ccc(F)cc6)c(=O)c45)cc3F)c2cc1OCCCN1CCCCC1 | 208 nM | 15.5 nM | – | – | –
4 | COc1cc2ncnc(Oc3ccc(Nc4nccc5[nH]cc(-c6ccc(F)cc6)c(=O)c45)cc3F)c2cc1OCCCN1CCCC1 | 145 nM | 8.1 nM | – | – | –
5 | COCCOc1cc2ncnc(Oc3ccc(Nc4nccc5[nH]cc(-c6ccc(F)cc6)c(=O)c45)cc3F)c2cc1OC | 140 nM | 42 nM | – | – | –
6 | COc1cc2ncnc(Oc3ccc(Nc4nccc5c4c(=O)c(-c4ccc(F)cc4)cn5CC(=O)c4ccccc4)cc3F)c2cc1OC | > 3000 nM | 196 nM | – | – | –
7 | COc1cc2c(Oc3ccc(Nc4nccc5[nH]cc(-c6ccc(F)cc6)c(=O)c45)cc3F)ncnc2cc1OCCCO | 68 nM | 39.3 nM | – | – | –
8 | CCn1cc(-c2ccc(F)cc2)c(=O)c2c(Nc3ccc(Oc4ncnc5cc(OC)c(OC)cc45)c(F)c3)nccc21 | > 3000 nM | 28.8 nM | – | > 275 | –
9 | O=c1c(-c2ccc(F)cc2)c[nH]c2ccnc(Nc3ccc(Oc4ncnc5cc6c(cc45)OCCOCCOCCO6)c(F)c3)c12 | 47.6 nM | 9.5 nM | – | – | 0.83 h
10 | COc1cc2ncnc(Oc3ccc(Nc4nccc5c4c(=O)c(-c4ccc(F)cc4)cn5C)cc3F)c2cc1OC | > 3000 nM | 7.1 nM | 82.9 nM | > 422 | 4.27 h
11 | COc1cc2c(Oc3ccc(Nc4nccc5[nH]cc(-c6ccc(F)cc6)c(=O)c45)cc3F)ncnc2cc1OCCN1CCOCC1 | – | 24.5 nM | – | – | –
12 | COc1cc2ncnc(Oc3ccc(Nc4nccc5[nH]cc(-c6ccc(F)cc6)c(=O)c45)cc3F)c2cc1OCC(C)(C)O | 52.9 nM | 7.9 nM | – | – | 4.17 h
